Consider seven molecules from BindingDB's records for doi:10.1016/j.bmcl.2012.04.051 (Ajinomoto Pharmaceuticals, 2012).

In general, pIC50 refers to the IC50 on a negative log10 scale, so that one unit is a factor of ten.

pIC50: −log10 of the molar value.

In this assay the target is Voltage-dependent N-type calcium channel subunit alpha-1B (Homo sapiens, UniProt Q00975). As to the kind of experiment: Inhibition of N-type voltage-dependent calcium channel CaV2.2 in human IMR32 cells assessed as inhibition of KCl-induced increase in intracellular calcium concentration preincubated for 4 to 5 mins before KCl challenge. A digest of the protocol: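 IMR-32 cells on poly-L-lysine/collagen dishes, differentiated with 1 mM dibutyl-cAMP and 2.5 µM bromodeoxyuridine for 10–14 days. Loaded with 2.5 µM fura-2/AM, 37 °C, 30 min. HEPES recording medium with 1 µM nifedipine throughout. Calcium rise evoked by 60 mM KCl for 6 s, repeated every 5 min. Compound at 0.1, 1 or 10 µM; IC50 from ≥2 independent experiments.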
Sequence of Voltage-dependent N-type calcium channel subunit alpha-1B (Q00975 whole entry): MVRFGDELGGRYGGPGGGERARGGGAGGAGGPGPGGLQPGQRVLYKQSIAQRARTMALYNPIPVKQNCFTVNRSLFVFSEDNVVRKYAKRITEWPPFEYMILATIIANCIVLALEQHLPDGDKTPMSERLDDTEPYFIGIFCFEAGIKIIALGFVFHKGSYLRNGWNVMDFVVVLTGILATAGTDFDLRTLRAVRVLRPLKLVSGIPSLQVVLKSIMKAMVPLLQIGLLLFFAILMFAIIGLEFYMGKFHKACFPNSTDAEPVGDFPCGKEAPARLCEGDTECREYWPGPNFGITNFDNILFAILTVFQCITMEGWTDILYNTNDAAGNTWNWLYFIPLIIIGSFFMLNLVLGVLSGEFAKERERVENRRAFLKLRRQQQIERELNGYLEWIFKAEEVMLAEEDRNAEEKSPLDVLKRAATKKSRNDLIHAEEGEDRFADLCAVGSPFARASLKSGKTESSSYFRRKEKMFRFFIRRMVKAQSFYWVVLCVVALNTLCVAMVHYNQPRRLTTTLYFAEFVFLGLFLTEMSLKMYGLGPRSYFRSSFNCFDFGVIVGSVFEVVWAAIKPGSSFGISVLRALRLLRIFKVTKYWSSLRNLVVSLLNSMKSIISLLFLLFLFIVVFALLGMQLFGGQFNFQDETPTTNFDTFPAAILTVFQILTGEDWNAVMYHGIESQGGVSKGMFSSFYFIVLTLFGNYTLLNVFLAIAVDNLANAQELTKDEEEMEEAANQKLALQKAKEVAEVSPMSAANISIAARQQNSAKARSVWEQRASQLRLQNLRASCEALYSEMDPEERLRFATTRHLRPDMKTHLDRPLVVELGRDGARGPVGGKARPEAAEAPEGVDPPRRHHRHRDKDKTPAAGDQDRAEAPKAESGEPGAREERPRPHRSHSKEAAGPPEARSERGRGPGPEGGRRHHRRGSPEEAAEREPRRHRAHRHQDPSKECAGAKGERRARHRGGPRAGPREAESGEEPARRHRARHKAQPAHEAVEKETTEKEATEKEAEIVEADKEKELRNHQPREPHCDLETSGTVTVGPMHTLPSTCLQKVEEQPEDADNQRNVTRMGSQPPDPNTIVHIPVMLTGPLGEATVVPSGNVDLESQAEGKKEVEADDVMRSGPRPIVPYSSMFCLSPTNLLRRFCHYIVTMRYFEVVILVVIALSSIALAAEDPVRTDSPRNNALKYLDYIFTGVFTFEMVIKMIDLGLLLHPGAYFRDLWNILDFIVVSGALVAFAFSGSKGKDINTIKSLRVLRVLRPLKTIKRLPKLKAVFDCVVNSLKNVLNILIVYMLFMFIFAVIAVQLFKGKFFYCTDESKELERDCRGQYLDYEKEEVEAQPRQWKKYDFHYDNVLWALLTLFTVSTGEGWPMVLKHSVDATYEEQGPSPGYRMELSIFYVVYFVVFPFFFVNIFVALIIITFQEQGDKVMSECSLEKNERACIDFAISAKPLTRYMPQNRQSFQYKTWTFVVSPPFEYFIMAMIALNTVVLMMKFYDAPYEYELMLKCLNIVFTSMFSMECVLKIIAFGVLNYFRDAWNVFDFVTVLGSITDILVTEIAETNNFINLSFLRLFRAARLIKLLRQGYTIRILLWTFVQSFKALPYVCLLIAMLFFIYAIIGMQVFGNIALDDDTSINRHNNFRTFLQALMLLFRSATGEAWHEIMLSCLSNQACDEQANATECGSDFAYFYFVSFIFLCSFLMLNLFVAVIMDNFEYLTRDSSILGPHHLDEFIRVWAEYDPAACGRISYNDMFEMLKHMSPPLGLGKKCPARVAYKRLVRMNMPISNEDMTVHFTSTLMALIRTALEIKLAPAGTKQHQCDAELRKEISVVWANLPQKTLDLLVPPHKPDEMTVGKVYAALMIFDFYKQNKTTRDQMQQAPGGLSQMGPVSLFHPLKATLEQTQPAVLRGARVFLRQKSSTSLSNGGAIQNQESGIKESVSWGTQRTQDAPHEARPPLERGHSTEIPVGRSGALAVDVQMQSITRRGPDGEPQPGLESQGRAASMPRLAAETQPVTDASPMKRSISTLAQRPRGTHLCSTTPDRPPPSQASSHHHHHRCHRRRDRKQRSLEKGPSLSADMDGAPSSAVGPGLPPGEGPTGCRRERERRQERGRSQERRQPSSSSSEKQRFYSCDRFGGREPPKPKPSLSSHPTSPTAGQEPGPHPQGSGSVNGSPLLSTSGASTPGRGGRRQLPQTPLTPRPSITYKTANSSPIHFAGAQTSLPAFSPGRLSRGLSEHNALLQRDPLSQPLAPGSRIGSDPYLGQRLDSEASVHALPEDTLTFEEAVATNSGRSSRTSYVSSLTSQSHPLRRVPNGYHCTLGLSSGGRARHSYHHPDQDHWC
In general terms: A change in cytosolic calcium serves as a functional read-out for many receptors and channels.

Regarding `COC(OC)C1=C(C(=O)OC/C=C/c2ccccc2)C(c2cccc(Cl)c2)C(C(=O)O)C=N1` (configuration not stated), the pIC50 is 5.96. Next, `COc1c(Cl)cc(C2C(C(=O)OC/C=C/c3ccccc3)=C(C(OC)OC)N=CC2C(=O)O)cc1Cl` (configuration not stated): 5.92; `COC(OC)C1=C(C(=O)OC/C=C/c2ccccc2)C(c2cccc(C(F)(F)F)c2)C(C(=O)O)C=N1` (configuration not stated): 5.96; `COC(OC)C1=C(C(=O)OC/C=C/c2ccccc2)C(c2ccc(Cl)cc2)C(C(=O)O)C=N1` (configuration not stated): 5.96. As for `O=C(OC/C=C/c1ccccc1)C1=CN=CC(C(=O)O)C1c1cccc(C(F)(F)F)c1` (configuration not stated), the pIC50 was 5.92.

Take `O=C(OC/C=C/c1ccccc1)C1=CN=CC(C(=O)O)C1c1ccc(Cl)cc1` (configuration not stated): the pIC50 was 5.92. Consider `COc1c(Cl)cc(C2C(C(=O)OC/C=C/c3ccccc3)=CN=CC2C(=O)O)cc1Cl` (configuration not stated), for which the negative-log IC50 (pIC50) is 6.24.
